S1P3 agonist = S1P3 (human) receptor agonism. Q99500. activation, % at 4.5 µM. S1P3 NFAT-BLA reporter cells, FRET ratio; relative to 1 µM S1P, basal subtracted. actives 0.1% (n = 60,000);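 active = activation above the screen-wide mean plus 3 SD, cut at about 4.5% in these data, passing the limit was not always enough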
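Benchmarks: high control 1 µM S1P / System: stable CHO line with human S1P3, Gα16, NFAT-BLA reporter / Dosing: single compound concentration, 4.5 µM final / Timing: 4 h compound at 37 °C, 2 h substrate at RT / Measured by: FRET β-lactamase substrate fluorescence, excitation 405 nm, 460/535 nm emission ratio, background-subtracted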
S1P1 ag pot = activates or potentiates agonism at human S1P1 receptor | S1P1 CRE-bla cells, forskolin, beta-lactamase FRET, potentiator mode; S1P1 agonist co-added at EC20, 2 nM; 100% = saturating reference agonist, 0% = basal | activation, % at 9.5 µM | actives 0.57% (n = 56,000);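 active = activation above a cutoff set at the mean activation of all tested compounds plus 3 SD, cut at about 54% in these data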;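 note: forskolin at 4 µM as EC80 and the EC20 agonist is SEW2871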
D1 allo mod = allosterically modulates the human D1 dopamine receptor | B-score at 10 µM | P21728 | HEK293 D1, CRE-luciferase, dopamine EC30 potentiation; actives deviate in either direction | actives 5.9% (n = 58,000);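 active = luminescence count or its row- and column-corrected plate score outside the 99.7% band of the plate's sample wells, on either side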
Target sequence (P21728 whole entry, looked up): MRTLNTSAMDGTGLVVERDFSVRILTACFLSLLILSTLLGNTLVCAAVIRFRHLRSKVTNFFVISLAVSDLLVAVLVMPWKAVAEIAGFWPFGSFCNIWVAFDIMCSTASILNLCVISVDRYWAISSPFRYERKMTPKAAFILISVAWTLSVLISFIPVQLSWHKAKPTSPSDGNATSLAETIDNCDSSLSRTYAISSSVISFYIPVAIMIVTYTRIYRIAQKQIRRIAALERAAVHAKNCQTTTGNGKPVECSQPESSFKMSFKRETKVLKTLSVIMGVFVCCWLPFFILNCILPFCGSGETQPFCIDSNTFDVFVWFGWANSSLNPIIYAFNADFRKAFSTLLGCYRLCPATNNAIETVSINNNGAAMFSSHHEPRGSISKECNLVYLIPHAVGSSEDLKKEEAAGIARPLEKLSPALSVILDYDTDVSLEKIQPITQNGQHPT
M1 antag = antagonists of rat M1 muscarinic receptor; actives 3.4% (n = 64,000); P08482; CHO-M1 cells, Fluo-4 calcium, ACh EC80 antagonist mode; hits give low values; AID 628; B-score at 10 µM;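 active = calcium fluorescence response, raw or row-and-column corrected B-score, differing from the plate sample mean either way at a set confidence level, mostly lower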
M1 ag = M1 muscarinic receptor agonism; CHO-M1 cells, Fluo-4 calcium fluorescence, agonist mode; hits give high values; B-score at 10 µM; actives 3% (n = 64,000);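 active = fluorescence rise, raw or as B-score row- and column-corrected plate score, outside the 99.7% band of its plate's samples, either direction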
A number is an active result; . = inactive; / = no result given. Only some compounds are listed: those with a hit (about 11% of all), similar ones and a draw of the others.

SMILES	S1P3 agonist	S1P1 ag pot	D1 allo mod	M1 antag	M1 ag
N#CCOc1nc(N2CCOCC2)nc(N2CCOCC2)n1	.	.	.	.	.
CC(=O)c1c(C)[nH]c(C(=O)Nc2cc(C)ccc2C)c1C	.	.	.	.	.
O=C1NC2=C(C(=O)CCC2)C(c2ccc3ncccc3c2)N1 (centres undefined)	.	.	.	.	.
O=C(Nc1ccc2ccccc2c1)c1cnccn1	.	.	-2	.	.
CCOC(=O)c1cnn(-c2cc(C)c3cc(C)cc(C)c3n2)c1N	/	/	.	.	.
Cc1ccccc1OCCCCCn1ccnc1	.	.	.	.	.
CCCOC(=O)CSC1=C(C#N)C(c2ccccc2OC)C(C#N)C(=O)N1 (centres undefined)	.	.	/	.	.
CCN(CC)C(=O)C1CCCN(c2ncnc3c2cnn3-c2cccc(C)c2)C1 (centres undefined)	.	.	.	.	.
CCOC(=O)CSC1=C(C#N)C(c2ccc3c(c2)OCO3)CC(=O)N1 (centres undefined)	.	.	.	.	.
CCN(CC)C(=O)C1CCCN(c2ncnc3c2cnn3-c2ccc(Cl)cc2)C1 (centres undefined)	.	.	-3.6	.	.
Cc1ccc(S(=O)(=O)NCCCN2CCOCC2)cc1C	.	/	/	.	.
O=C(CSc1nnc(-c2csc3c2CCCC3)o1)Nc1ccccc1	.	.	-2.3	.	.
Cc1nc(CC(=O)N2CCN(c3cccc(C)c3C)CC2)cs1	.	.	.	.	.
Cc1cc(C)n(-c2c(F)c(F)c(CN3CCOCC3)c(F)c2F)n1	.	.	.	.	.
CCCCC(=O)NC1(C(F)(F)F)C(=O)Nc2c1c(=O)n(C)c(=O)n2C (centres undefined)	.	.	.	1.5	.
CN1C(=S)SC(/[N+]([O-])=C/c2cccnc2)C1(C)C (centres undefined)	.	.	-6.01	.	.
CCCCC(NC(C)=O)c1nc2ccccc2n1CCCC (centres undefined)	/	/	.	.	.
CC(NC(=O)c1cc2c(=O)n(C)c3ccccc3c2n1C)c1ccc2c(c1)OCCO2 (centres undefined)	.	.	-4.62	.	4.41
CCCCOc1ccc(C(=O)Nc2ccc(N3CCN(C)CC3)cc2)cc1	.	.	-3.16	.	.
COc1cc(-c2nnc(-c3ccc(S(=O)(=O)c4ccccc4)cc3)o2)cc(OC)c1OC	.	.	.	.	.
Cc1cc(C)n(-c2ccc(C(=O)Nc3ccccn3)cc2)n1	.	.	-4.13	.	.
Cc1csc(=N)n1CC(=O)N1CCc2ccccc21	.	.	.	.	.
CCOc1ccc(-n2cc(C(=O)Nc3cccc(C)n3)c3cc(OC)c(OC)cc3c2=O)cc1	.	.	.	.	7.6
c1cncc(-c2nc3c4ccccc4nc(N4CCC(N5CCCCC5)CC4)n3n2)c1	.	.	.	-6.71	.
COC(=O)CCn1nnc(-c2cccs2)n1	.	.	.	1.67	.
SMILES	S1P3 agonist	S1P1 ag pot	D1 allo mod	M1 antag	M1 ag
CCOC(=O)c1sc(NC(=O)CN2CCCC2)c(C(=O)OCC)c1C	.	.	.	.	.
CCn1c(SCC(=O)Nc2cc3oc4ccccc4c3cc2OC)nnc1-c1cccs1	.	/	.	/	/
COc1ccc(Nc2ncnc3nc[nH]c23)cc1OC	.	.	/	.	.
Cc1cccc(-n2ncc3c(N4CCC(C)CC4)ncnc32)c1	.	.	-4.3	.	.
CCCCn1c(SCC(=O)N2CCCc3ccccc32)nc2c1c(=O)n(C)c(=O)n2C	.	.	.	.	9.69
CCN1CCn2c3c(c4cc(Cl)ccc42)CCCC31 (centres undefined)	.	.	.	1.8	.
NS(=O)(=O)c1ccc(NC(=O)COC(=O)CCNC(=O)NC23CC4CC(CC(C4)C2)C3)cc1	/	/	.	.	.
COc1c(Cl)cc(-c2noc(C)c2C(=O)NC(C)C)cc1Cl	.	.	.	.	.
N#Cc1c(/N=C/c2cccs2)sc2c1CCCCC2	.	.	-3.6	.	.
CCOC(=O)CCC(=O)N1CCNC(=O)C1	/	/	/	2.22	.
COc1cc(C2NC(C(=O)O)CS2)ccc1OCc1ccccc1C#N (centres undefined)	.	.	-2.8	/	/
CN(C)CCn1c(C(=O)Nc2ccccc2)cc2ccccc21	.	.	-2.74	.	.
